What all share (type): functional
Test [1] relates to Aspergillus niger. The test can be described thus: Antifungal activity against Aspergillus niger MTCC 404 assessed as zone of inhibition at 24 uM incubated for 2 days by cross streak plate method. The settings on record: MTCC 404, 48 h, time 2 day, read-out: IZ. The method, boiled down:
(§1)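 Fungal strain (A. niger MTCC 404 or S. cerevisiae MTCC 1344) was incubated with the compound for 2 days at 37 °C. Growth inhibition was then assessed by the cross streak plate method.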

In test [2] the test system is Saccharomyces cerevisiae. Kind of test: Antifungal activity against Saccharomyces cerevisiae MTCC 1344 assessed as zone of inhibition at 24 uM incubated for 2 days by cross streak plate method. The settings on record: MTCC 1344, 48 h, time 2 day, read-out: IZ. The method, boiled down: as §1
For test [3], the system named is Aspergillus niger. The test can be described thus: Antifungal activity against Aspergillus niger MTCC 404 assessed as zone of inhibition at 36 uM incubated for 2 days by cross streak plate method. To be noted: MTCC 404, 48 h, time 2 day, read-out: IZ. The method, boiled down: as §1
Test [4] concerns Aspergillus niger. The test can be described thus: Antifungal activity against Aspergillus niger MTCC 404 assessed as zone of inhibition at 48 uM incubated for 2 days by cross streak plate method. The settings on record: MTCC 404, 48 h, time 2 day, read-out: IZ. The gist of the method: as §1
The subject of test [5] is Saccharomyces cerevisiae. Kind of test: Antifungal activity against Saccharomyces cerevisiae MTCC 1344 assessed as zone of inhibition at 36 uM incubated for 2 days by cross streak plate method. To be noted: MTCC 1344, 48 h, time 2 day, read-out: IZ. The method, boiled down: (§2)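 S. cerevisiae MTCC 1344 cultures were incubated for 2 days at 37 °C and then tested by the cross streak plate method.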

Test [6] relates to Saccharomyces cerevisiae. The test can be described thus: Antifungal activity against Saccharomyces cerevisiae MTCC 1344 assessed as zone of inhibition at 48 uM incubated for 2 days by cross streak plate method. To be noted: MTCC 1344, 48 h, time 2 day, read-out: IZ. The method, boiled down: as §2
Another test deals with Staphylococcus aureus. The test can be described thus: Antibacterial activity against Staphylococcus aureus MTCC 96 assessed as bacterial growth inhibition by microdilution method. The method, boiled down: (§3)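 Broth microdilution against Gram-positive and Gram-negative strains. The endpoint is the minimal inhibitory concentration, in µg/ml.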
Another test has as its system Bacillus subtilis. Kind of test: Antibacterial activity against Bacillus subtilis MTCC 441 assessed as bacterial growth inhibition by microdilution method. The gist of the method: as §3
The subject of another test is Pseudomonas aeruginosa. The test can be described thus: Antibacterial activity against Pseudomonas aeruginosa MTCC 424 assessed as bacterial growth inhibition by microdilution method. The gist of the method:
as §3

The next test has as its system Escherichia coli. The test can be described thus: Antibacterial activity against Escherichia coli MTCC 443 assessed as bacterial growth inhibition by microdilution method. The gist of the method: as §3
Test [7] has as its system Aspergillus niger. Kind of test: Antifungal activity against Aspergillus niger MTCC 404 assessed as zone of inhibition at 16 uM incubated for 2 days by cross streak plate method. To be noted: MTCC 404, 48 h, time 2 day, read-out: IZ. The gist of the method:
as §1

In test [8] the test system is Aspergillus niger. The test can be described thus: Antifungal activity against Aspergillus niger MTCC 404 assessed as zone of inhibition at 32.1 uM incubated for 2 days by cross streak plate method. To be noted: MTCC 404, 48 h, time 2 day, read-out: IZ. The gist of the method:
as §1

Test [9] has as its system Saccharomyces cerevisiae. Kind of test: Antifungal activity against Saccharomyces cerevisiae MTCC 1344 assessed as zone of inhibition at 16 uM incubated for 2 days by cross streak plate method. To be noted: MTCC 1344, 48 h, time 2 day, read-out: IZ. The gist of the method:
as §1

Test [10] relates to Saccharomyces cerevisiae. The test can be described thus: Antifungal activity against Saccharomyces cerevisiae MTCC 1344 assessed as zone of inhibition at 32.1 uM incubated for 2 days by cross streak plate method. To be noted: MTCC 1344, 48 h, time 2 day, read-out: IZ. The method, boiled down: as §2
A short description of test [11]: Antioxidant activity assessed as DPPH radical scavenging activity.
Test [12] deals with Aspergillus niger. Kind of test: Antifungal activity against Aspergillus niger MTCC 404 assessed as zone of inhibition at 15.6 uM incubated for 2 days by cross streak plate method. The settings on record: MTCC 404, 48 h, time 2 day, read-out: IZ. The gist of the method:
as §1

Test [13] deals with Aspergillus niger. Kind of test: Antifungal activity against Aspergillus niger MTCC 404 assessed as zone of inhibition at 23.4 uM incubated for 2 days by cross streak plate method. The settings on record: MTCC 404, 48 h, time 2 day, read-out: IZ. The method, boiled down:
as §1

Test [14] deals with Aspergillus niger. The test can be described thus: Antifungal activity against Aspergillus niger MTCC 404 assessed as zone of inhibition at 31.2 uM incubated for 2 days by cross streak plate method. The settings on record: MTCC 404, 48 h, time 2 day, read-out: IZ. The method, boiled down: as §1
For test [15], the system named is Saccharomyces cerevisiae. The test can be described thus: Antifungal activity against Saccharomyces cerevisiae MTCC 1344 assessed as zone of inhibition at 15.6 uM incubated for 2 days by cross streak plate method. The settings on record: MTCC 1344, 48 h, time 2 day, read-out: IZ. The gist of the method: as §1
Test [16] concerns Saccharomyces cerevisiae. Kind of test: Antifungal activity against Saccharomyces cerevisiae MTCC 1344 assessed as zone of inhibition at 23.4 uM incubated for 2 days by cross streak plate method. The settings on record: MTCC 1344, 48 h, time 2 day, read-out: IZ. The method, boiled down:
as §1

The test system of test [17] is Saccharomyces cerevisiae. The test can be described thus: Antifungal activity against Saccharomyces cerevisiae MTCC 1344 assessed as zone of inhibition at 31.2 uM incubated for 2 days by cross streak plate method. To be noted: MTCC 1344, 48 h, time 2 day, read-out: IZ. The method, boiled down:
as §1

Calls of active or inactive are those of the source. No cut-off for these calls is given here.

Take `Clc1ccc(COC(Cn2ccnc2)c2ccc(Cl)cc2Cl)c(Cl)c1` (stereo not drawn) [MICONAZOLE]: the zone of inhibition at 24 µM in the test with Aspergillus niger [1] and with Saccharomyces cerevisiae [2] was 8 mm each time. Besides, the zone of inhibition at 36 µM in the test on Aspergillus niger [3] stood at 10 mm; in the test with Saccharomyces cerevisiae [5], 9 mm. Also, the zone of inhibition at 48 µM with Aspergillus niger [4] and with Saccharomyces cerevisiae [6] was 12 mm throughout.
`O=C(CSc1nnc(-c2ccccc2OCc2cn(-c3ccccc3)nn2)n1-c1ccccc1)c1ccc(Br)cc1`: the MIC in the test on Staphylococcus aureus was found to be 7.9 µg/mL; in the test on Bacillus subtilis, 4.1 µg/mL; in the test on Pseudomonas aeruginosa, 7.5 µg/mL; in the test on Escherichia coli, 10 µg/mL. Also, the zone of inhibition at 16 µM with Aspergillus niger [7] amounted to 1.5 mm; in the test on Saccharomyces cerevisiae [9] it was 2 mm. The zone of inhibition at 24 µM in the test on Aspergillus niger [1] and in the test on Saccharomyces cerevisiae [2] was 2 mm in each case. Besides, the zone of inhibition at 32.1 µM in the test on Aspergillus niger [8] and in the test with Saccharomyces cerevisiae [10] was 3 mm in each case. The result in test [11] was inactive.
As to `O=C(CSc1nnc(-c2ccccc2OCc2cn(-c3ccccc3)nn2)n1Cc1ccccc1)c1ccc(Br)cc1`, the MIC in the test on Staphylococcus aureus amounted to 3.9 µg/mL; with Bacillus subtilis, 4.2 µg/mL; with Pseudomonas aeruginosa, 8.8 µg/mL; in the test with Escherichia coli it was 4.5 µg/mL. Moreover, the zone of inhibition at 15.6 µM was 5 mm in the test on Aspergillus niger [12] and 6 mm in the test with Saccharomyces cerevisiae [15]. Moreover, the zone of inhibition at 23.4 µM with Aspergillus niger [13] came out at 7.4 mm; with Saccharomyces cerevisiae [16], 6.5 mm. For the same compound, the results for the zone of inhibition at 31.2 µM with Aspergillus niger [14] and with Saccharomyces cerevisiae [17] were 7.6 mm and 7 mm, respectively. Besides, in [11], the result was inactive.

(Values after ChEMBL document CHEMBL4814044, “Design and synthesis, biological evaluation of bis-(1,2,3- and 1,2,4)-triazole derivatives as potential antimicrobial and antifungal agents” (2021).)
